Where “and” joins values, the source holds several entries; their conditions need not be identical. Equal entries are not always repeated. Entries after “also recorded” stand apart in the source; their conditions may differ. Where a SMILES comes first, the peptide text is derived from it. The star is where a group is joined. 5FAM = O=C1OC2(c3ccc(O)cc3Oc3cc(O)ccc32)c2ccc(C(=O)*)cc21
Columns and labels:
Type in all cases: in vivo, human
[1] = system: adult patients with head and neck neoplasms undergoing parotidectomy or thyroidectomy
[2] = system: nerves (head and neck surgery); assay: Quantitative image analysis of intraoperative nerve fluorescence; details: for Background fluorescence, mean pixel intensity (MPI): FL images
Procedure, shortened: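 Paired white-light and fluorescence images taken intraoperatively through a surgical microscope with a yellow 560 fluorescence module. Analysis used the green channel of fluorescence images and 5–20 elliptical ROIs per nerve and per adjacent non-nerve tissue. After background subtraction, SBR = nerve MPI / background MPI. Statistics: Welch ANOVA, Kruskal-Wallis, Wilcoxon rank sum.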

[3] = system: adult patients with head and neck neoplasms; assay: Clinical laboratory assessments
Procedure, shortened: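 Test compound given as a single IV infusion over 30 min on Day 1, at dose tiers of 100–600 mg. Hematology, chemistry, coagulation and urinalysis were run at the preoperative visit, then repeated on Day 1 before dosing and at end of infusion. Histamine, tryptase, C3a and C5 were sampled before, during and after infusion. Further safety labs on Day 15 (±8 days) and Day 28 (+5 days). Summarized descriptively by dose.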

[4] = system: nerves (head and neck surgery); assay: Visualization Scoring System; details: 500 mg
[5] = system: adult patients with head and neck neoplasms; assay: Vital signs, physical examination and 12-lead ECG
[6] = Pharmacokinetics after intravenous infusion

## CC(C)[C@H](NC(=O)[C@H](Cc1ccc(O)cc1)NC(=O)[C@H](Cc1ccc(O)cc1)NC(=O)[C@@H]1CCCN1C(=O)[C@H](CCC(=O)O)NC(=O)[C@H](CCC(=O)O)NC(=O)[C@H](Cc1c[nH]c2ccccc12)NC(=O)[C@@H]1CCCN1C(=O)[C@@H](NC(=O)[C@H](CCC(N)=O)NC(=O)c1ccc2c(c1)C(=O)OC21c2ccc(O)cc2Oc2cc(O)ccc21)C(C)C)C(=O)N[C@H](C(=O)N[C@@H](CCCCN)C(=O)N[C@@H](CCCCN)C(=O)N[C@@H](CO)C(=O)N[C@@H](CO)C(=O)NCC(=O)NCC(N)=O)C(C)C [bevonescein] (5FAM-QVPWEEPYYVVKKSSGG-NH2; C-terminus assumed)
[1]; 27 patients
  AEs greater than grade 1 attributable to the study drug: no adverse events greater than grade 1
[1]; 27 subjects, all doses, resolved without intervention
  AEs assessed as possibly related to the study drug: a single adverse event
[1]; 100-600 mg
  Tolerability of preoperative intravenous infusion: well tolerated
[1]; all doses 100-600 mg, single IV infusion over 30 min, 27 patients, NCI CTCAE
  Dose-limiting toxicity (DLT): no dose-limiting toxicity
[2]; 500 mg cohort (dose comparison)
  SBR, FL images: 3.0 ± 1.0
[2]; 500 mg cohort
  Background fluorescence, mean pixel intensity (MPI): 39.5 ± 17
[2]; 500 mg, 54 evaluable nerves in 14 subjects, mean ± SD
  Signal-to-background ratio (SBR), fluorescence (FL) images: 2.1 ± 0.8 and 2.08 ± 0.83
[2]; 500 mg, infusion to incision, two-sided Wilcoxon rank sum test
  Fluorescent SBR of nerves, early (1-3 h) versus late (3-5 h) timing cohorts: not statistically different; also recorded: no significant difference
[2]; 600 mg cohort, Welch ANOVA p < 0.01 vs 500 mg
  Background fluorescence, mean pixel intensity (MPI): 73.2 ± 34
[2]; 600 mg cohort, Kruskal-Wallis p > 0.05 vs 500 mg
  SBR, FL images: 2.2 ± 1.6
[3]; all patients, as deemed by the investigators
  Hematology, chemistry, coagulation, and urinalysis findings: normal ranges or not clinically significant abnormalities
[3]; during the study
  Tryptase and complements C3a and C5 levels: remained stable
[4]
  Improvement in nerve length with FL images, share of subjects (so in the source): 78%
[4]; 14 subjects
  Subjects with some improvement in visible nerve length: 100%
[4]; n = 42/54 nerves, paired FL overlay vs WLR
  Individual nerves with improvement in length measurements: 78%
[5]; all cohorts
  Changes from baseline in vital signs: no clinically significant or relevant differences
[5]; all patients, 12-lead ECG
  ECG values: normal or non-clinically significant abnormal ECG values
[6]; 100 to 600 mg, bevonescein not bound to plasma or tissue proteins
  Increase of mean unbound AUClast over the 6-fold increase in dose: 6.1 fold
[6]; from unbound vs total AUClast
  Free fraction: approximately 30%

From paper PMC12219357 (Nature Communications, 2025)
